Data published in ChEMBL document CHEMBL3120097, “HCV NS5A replication complex inhibitors. Part 4. Optimization for genotype 1a replicon inhibitory activity” (J Med Chem, 2014).

Experiments:
Hepatitis C virus [1] = test: Antiviral activity against HCV genotype 1a H77c infected in human HuH7 cells after 5 days by ELISA; format: functional, organism-based, Hepacivirus hominis; conditions: Huh-7, 120 h
Outline: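 Genotype 1a (H77c) replicon cells, 1.5 × 10⁴/well in DMEM + 10% FBS, attached overnight at 37 °C; serially diluted compounds (in FBS-free DMEM) added, 5 days at 37 °C. Cells dried overnight at 37 °C to fix, Triton-permeabilized, casein-blocked; NS5A antiserum then HRP secondary, chemiluminescent read. Inhibition relative to untreated wells; background set with 500 nM NS3 inhibitor.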

Hepatitis C virus [2] = test: Antiviral activity against HCV genotype 1b infected in human HuH7 cells after 72 hrs by FRET assay; format: functional, organism-based, Hepacivirus hominis; conditions: Huh-7, 72 h
Outline: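 Replicon cells seeded 10K/well, attached overnight; compounds added with 0.5% v/v DMSO vehicle controls, typically 72 h. Alamar blue read first, then cells PBS-rinsed and lysed with reagent holding 150 mM NaCl and 20 μM final EDANS/DABCYL NS3 protease peptide; kinetic fluorescence 340/490 nm. EC₅₀ = concentration halving background-subtracted FRET signal versus DMSO wells.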

[3] = Cytotoxicity against bovine MDBK cells after 3 days by CellTitre-Blue assay; format: cell-based, Bos taurus; conditions: cattle
[4] = tested on: Bovine viral diarrhea virus 1; test: Antiviral activity against BVDV infected in bovine MDBK cells after 72 hrs by luciferase reporter gene assay; format: functional, organism-based; conditions: Bovine viral diarrhea virus isolates and strains

With O=C(Nc1ccc(/C=C/c2ccc(NC(=O)[C@@H]3CCCN3C(=O)c3nccc4c(Cl)cccc34)cc2)cc1)[C@@H]1CCCN1C(=O)c1nccc2c(Cl)cccc12 as the molecule, how does the EC50 (Hepatitis C virus [1]) read?
Its EC50 is 0.255 µM.

What about the EC50 (Hepatitis C virus [2]) of the same molecule?
The EC50 was 0.139 µM.

And the CC50 at 72 h [3]?
The CC50 at 72 h was over 10 µM.

And the EC50 [4]?
Its EC50 is over 10 µM.

For O=C(Nc1ccc(/C=C/c2ccc(NC(=O)[C@@H]3CCCN3C(=O)c3nccc4cc(Cl)ccc34)cc2)cc1)[C@@H]1CCCN1C(=O)c1nccc2cc(Cl)ccc12, which EC50 (Hepatitis C virus [1]) is on record?
The EC50 was 0.761 µM.

And the EC50 (Hepatitis C virus [2])?
Its EC50 is 0.11 µM.

And the CC50 at 72 h [3]?
The CC50 at 72 h was over 10 µM.

What about the EC50 [4] of the same molecule?
The EC50 was 2.1 µM.

With O=C(Nc1ccc(/C=C/c2ccc(NC(=O)[C@@H]3CCCN3C(=O)c3nccc4ccc(Cl)cc34)cc2)cc1)[C@@H]1CCCN1C(=O)c1nccc2ccc(Cl)cc12 as the molecule, how does the EC50 (Hepatitis C virus [1]) read?
The EC50 was over 10 µM.

And the EC50 (Hepatitis C virus [2])?
The EC50 was 0.036 µM.

And the CC50 at 72 h [3]?
Its CC50 at 72 h is over 10 µM.

And the EC50 [4]?
Its EC50 is over 10 µM.

Which EC50 (Hepatitis C virus [1]) does the source give for O=C(Nc1ccc(/C=C/c2ccc(NC(=O)[C@@H]3CCCN3C(=O)c3nc(F)cc4ccccc34)cc2)cc1)[C@@H]1CCCN1C(=O)c1nc(F)cc2ccccc12 here?
Its EC50 is 0.07 µM.

And the EC50 (Hepatitis C virus [2])?
Its EC50 is 0.027 µM.

What about the CC50 at 72 h [3] of the same molecule?
The CC50 at 72 h was over 10 µM.

What about the EC50 [4] of the same molecule?
The EC50 was over 10 µM.

For O=C(Nc1ccc(/C=C/c2ccc(NC(=O)[C@@H]3CCCN3C(=O)c3nccc4c(F)cccc34)cc2)cc1)[C@@H]1CCCN1C(=O)c1nccc2c(F)cccc12, which EC50 (Hepatitis C virus [1]) is on record?
The EC50 was 0.236 µM.

And the EC50 (Hepatitis C virus [2])?
Its EC50 is 0.042 µM.

What about the CC50 at 72 h [3] of the same molecule?
Its CC50 at 72 h is over 10 µM.

And the EC50 [4]?
Its EC50 is 7.9 µM.

For Cc1cc2ccccc2c(C(=O)N2CCC[C@H]2C(=O)Nc2ccc(/C=C/c3ccc(NC(=O)[C@@H]4CCCN4C(=O)c4nc(C)cc5ccccc45)cc3)cc2)n1, which EC50 (Hepatitis C virus [1]) is on record?
The EC50 was 0.329 µM.

And the EC50 (Hepatitis C virus [2])?
The EC50 was 0.006 µM.

What about the CC50 at 72 h [3] of the same molecule?
The CC50 at 72 h was over 10 µM.

And the EC50 [4]?
The EC50 was over 10 µM.

For Cc1cccc2c(C(=O)N3CCC[C@H]3C(=O)Nc3ccc(/C=C/c4ccc(NC(=O)[C@@H]5CCCN5C(=O)c5nccc6c(C)cccc56)cc4)cc3)nccc12, which EC50 (Hepatitis C virus [1]) is on record?
The EC50 was over 10 µM.

What about the EC50 (Hepatitis C virus [2]) of the same molecule?
The EC50 was under 0.005 µM.

And the CC50 at 72 h [3]?
Its CC50 at 72 h is over 10 µM.

What about the EC50 [4] of the same molecule?
Its EC50 is over 10 µM.

Which EC50 (Hepatitis C virus [1]) does the source give for COc1cc2ccccc2c(C(=O)N2CCC[C@H]2C(=O)Nc2ccc(/C=C/c3ccc(NC(=O)[C@@H]4CCCN4C(=O)c4nc(OC)cc5ccccc45)cc3)cc2)n1 here?
The EC50 was over 10 µM.

And the EC50 (Hepatitis C virus [2])?
The EC50 was 0.032 µM.

What about the CC50 at 72 h [3] of the same molecule?
Its CC50 at 72 h is over 10 µM.

And the EC50 [4]?
Its EC50 is over 10 µM.

Which EC50 (Hepatitis C virus [1]) does the source give for COc1cccc2c(C(=O)N3CCC[C@H]3C(=O)Nc3ccc(/C=C/c4ccc(NC(=O)[C@@H]5CCCN5C(=O)c5nccc6c(OC)cccc56)cc4)cc3)nccc12 here?
The EC50 was 0.175 µM.

And the EC50 (Hepatitis C virus [2])?
The EC50 was 0.215 µM.

What about the CC50 at 72 h [3] of the same molecule?
Its CC50 at 72 h is over 10 µM.

And the EC50 [4]?
The EC50 was over 10 µM.

Which results are given for O=C(Nc1ccc(/C=C/c2ccc(NC(=O)[C@@H]3CCCN3C(=O)c3cc(Cl)cc4ccccc34)cc2)cc1)[C@@H]1CCCN1C(=O)c1cc(Cl)cc2ccccc12?
EC50 (Hepatitis C virus [1]): > 10 µM; EC50 (Hepatitis C virus [2]): 0.24 µM; CC50 at 72 h [3]: > 10 µM; EC50 [4]: > 10 µM

Which EC50 (Hepatitis C virus [1]) does the source give for O=C(Nc1ccc(/C=C/c2ccc(NC(=O)[C@@H]3CCCN3C(=O)c3nc(Cl)cc4c(F)cccc34)cc2)cc1)[C@@H]1CCCN1C(=O)c1nc(Cl)cc2c(F)cccc12 here?
Its EC50 is 0.042 µM.

And the EC50 (Hepatitis C virus [2])?
Its EC50 is 0.018 µM.

And the CC50 at 72 h [3]?
The CC50 at 72 h was over 10 µM.

And the EC50 [4]?
The EC50 was over 10 µM.

With COc1cccc2nc(C(=O)N3CCC[C@H]3C(=O)Nc3ccc(/C=C/c4ccc(NC(=O)[C@@H]5CCCN5C(=O)c5ccc6c(OC)cccc6n5)cc4)cc3)ccc12 as the molecule, how does the EC50 (Hepatitis C virus [1]) read?
The EC50 was over 10 µM.

What about the EC50 (Hepatitis C virus [2]) of the same molecule?
Its EC50 is 0.971 µM.

What about the CC50 at 72 h [3] of the same molecule?
The CC50 at 72 h was over 10 µM.

And the EC50 [4]?
Its EC50 is over 10 µM.

For COc1ccc2ccc(C(=O)N3CCC[C@H]3C(=O)Nc3ccc(/C=C/c4ccc(NC(=O)[C@@H]5CCCN5C(=O)c5ccc6ccc(OC)cc6n5)cc4)cc3)nc2c1, which EC50 (Hepatitis C virus [1]) is on record?
Its EC50 is 0.126 µM.

What about the EC50 (Hepatitis C virus [2]) of the same molecule?
Its EC50 is 0.062 µM.

And the CC50 at 72 h [3]?
The CC50 at 72 h was over 10 µM.

What about the EC50 [4] of the same molecule?
The EC50 was over 10 µM.

For C=Cc1ccccc1C(=O)N1CCC[C@H]1C(=O)Nc1ccc(/C=C/c2ccc(NC(=O)[C@@H]3CCCN3C(=O)c3ccccc3C=C)cc2)cc1, which EC50 (Hepatitis C virus [1]) is on record?
Its EC50 is 1.1 µM.

What about the EC50 (Hepatitis C virus [2]) of the same molecule?
Its EC50 is 1.2 µM.

And the CC50 at 72 h [3]?
Its CC50 at 72 h is over 10 µM.

What about the EC50 [4] of the same molecule?
Its EC50 is over 5 µM.

Which EC50 (Hepatitis C virus [1]) does the source give for CCc1cccnc1C(=O)N1CCC[C@H]1C(=O)Nc1ccc(/C=C/c2ccc(NC(=O)[C@@H]3CCCN3C(=O)c3ncccc3CC)cc2)cc1 here?
Its EC50 is 0.72 µM.

And the EC50 (Hepatitis C virus [2])?
Its EC50 is 0.046 µM.

What about the CC50 at 72 h [3] of the same molecule?
Its CC50 at 72 h is over 10 µM.

And the EC50 [4]?
The EC50 was 3.1 µM.

What does the source list for CCc1ccnc(C(=O)N2CCC[C@H]2C(=O)Nc2ccc(/C=C/c3ccc(NC(=O)[C@@H]4CCCN4C(=O)c4cc(CC)ccn4)cc3)cc2)c1?
EC50 (Hepatitis C virus [1]): 4.1 µM; EC50 (Hepatitis C virus [2]): 0.39 µM; CC50 at 72 h [3]: > 10 µM; EC50 [4]: > 5 µM

For C=Cc1cccnc1C(=O)N1CCC[C@H]1C(=O)Nc1ccc(/C=C/c2ccc(NC(=O)[C@@H]3CCCN3C(=O)c3ncccc3C=C)cc2)cc1, which EC50 (Hepatitis C virus [1]) is on record?
Its EC50 is 3.5 µM.

What about the EC50 (Hepatitis C virus [2]) of the same molecule?
Its EC50 is 0.32 µM.

What about the CC50 at 72 h [3] of the same molecule?
Its CC50 at 72 h is over 10 µM.

And the EC50 [4]?
The EC50 was over 5 µM.

Which EC50 (Hepatitis C virus [1]) does the source give for O=C(Nc1ccc(/C=C/c2ccc(NC(=O)[C@@H]3CCCN3C(=O)c3ncccc3-c3ccccc3)cc2)cc1)[C@@H]1CCCN1C(=O)c1ncccc1-c1ccccc1 here?
The EC50 was 2.2 µM.

What about the EC50 (Hepatitis C virus [2]) of the same molecule?
The EC50 was 0.82 µM.

And the CC50 at 72 h [3]?
Its CC50 at 72 h is over 10 µM.

And the EC50 [4]?
Its EC50 is over 5 µM.
